In ChEMBL document CHEMBL3297648, “Diterpenoids from the Chinese liverwort Heteroscyphus tener and their antiproliferative effects” (J Nat Prod, 2014):
Calls of active or inactive are those of the source. No cut-off for these calls is given here.

Columns and labels:
[1] = target: Breast cancer type 1 susceptibility protein (Homo sapiens) (UniProt P38398); assay: Inactivation of BRCA1 in human DU145 cells assessed as decline in BRCA1 phosphorylation at Ser1524 at 20 uM by western blot analysis; assay type: cell-based; conditions: DU-145
How it was run: (§1)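 Cells treated at 20 μM for various times, lysed in RIPA buffer with protease/phosphatase inhibitors, protein quantified by BCA. Equal protein run on 12% SDS-PAGE, transferred to nitrocellulose, blocked 1 h in 5% milk/TBST, primary antibodies overnight at 4 °C, secondary 1:2000 for 45 min, ECL detection on film. GAPDH used as loading control.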

A549 = assay: Antiproliferative activity against human A549 cells assessed as inhibition of cell viability after 24 hrs by MTT assay; assay type: functional, cell-based; conditions: A549, 24 h
How it was run: (§2)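 Cells grown to 50–70% confluence (RWPE1 in K-SFM with pituitary extract and EGF; the other lines in RPMI 1640 with 10% FBS), 5% CO2, 37 °C. Treated for 24 h with DMSO vehicle, compounds, or cisplatin as positive control. MTT (5 mg/mL) added for 4 h, formazan dissolved in DMSO, absorbance read at 570 nm. Viability taken relative to untreated cells after blank subtraction, IC50 fitted from % viability, at least three experiments.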

[2] = Decrease in BRCA1 protein expression in human DU145 cells at 20 uM after 2 to 48 hrs by western blot analysis; assay type: functional, cell-based; conditions: DU-145; how it was run: as §1
DU-145 [3] = assay: Induction of apoptosis in human DU145 cells assessed as necrotic cells at 20 uM after 24 hrs by Annexin V-FITC/propidium iodide staining based flow cytometry (reference value: 0.21%); assay type: functional
How it was run: (§3)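 Cells seeded in 6-well plates for 24 h, then given 20 μM for the stated times. Cells were trypsinized, PBS-washed, stained with annexin V-FITC/PI, and analysed immediately by flow cytometry. Means ± SD of three independent experiments; Student's t test against untreated control.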

PC-3 [4] = assay: Induction of apoptosis in human PC3 cells assessed as increase in caspase-3 activity using Ac-DEVD-AMC as substrate at 20 uM by fluorometric method; assay type: functional, cell-based; conditions: TDE = time-dependent effect
How it was run: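 Cells treated with 20 μM for the stated times. Pellets lysed on ice 15 min, spun at 14 000g for 15 min at 4 °C. Supernatant assayed in buffer containing CHAPS, 10% glycerol, 2 mM EDTA, 5 mM DTT for 2 h at 37 °C. Fluorescence read at ex 380/em 440 nm.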

NCI-H446 = assay: Antiproliferative activity against human NCI-H446 cells assessed as inhibition of cell viability after 24 hrs by MTT assay; assay type: functional, cell-based; conditions: NCI-H446, 24 h; how it was run: as §2
DU-145 [5] = assay: Antiproliferative activity against human DU145 cells assessed as inhibition of cell viability at 20 uM pretreated for 1 hr with 5 mM antioxidant NAC measured after 24 hrs by MTT assay; assay type: functional, cell-based
[6] = Antiproliferative activity against human RWPE1 cells assessed as inhibition of cell viability after 24 hrs by MTT assay; assay type: cell-based; conditions: RWPE-1, 24 h; how it was run: as §2
DU-145 [7] = assay: Induction of apoptosis in human DU145 cells assessed as necrotic cells at 20 uM after 8 hrs by Annexin V-FITC/propidium iodide staining based flow cytometry (reference value: 0.21%); assay type: functional; how it was run: as §3
[8] = Cell cycle arrest at G0/G1 phase in human PC3 cells after 24 hrs by propidium iodide staining based flow cytometry; assay type: functional; conditions: PC-3
DU-145 [9] = assay: Induction of apoptosis in human DU145 cells assessed as necrotic cells at 20 uM after 12 hrs by Annexin V-FITC/propidium iodide staining based flow cytometry (reference value: 0.21%); assay type: functional; how it was run: as §3
PC-3 [10] = assay: Induction of apoptosis in human PC3 cells assessed as late apoptotic cells at 20 uM after 12 hrs by Annexin V-FITC/propidium iodide staining based flow cytometry (reference value: 7.92%); assay type: functional; how it was run: as §3
[11] = Decrease in BRCA1 protein expression in human PC3 cells at 20 uM after 2 to 48 hrs by western blot analysis; assay type: functional, cell-based; conditions: PC-3; how it was run: as §1
DU-145 [12] = assay: Cell cycle arrest in human DU145 cells assessed as accumulation at G2/M phase at 20 uM after 24 hrs by propidium iodide staining based flow cytometry (reference value: 10.44%); assay type: functional
[13] = Antiproliferative activity against HBE cells assessed as inhibition of cell viability after 24 hrs by MTT assay; assay type: cell-based; conditions: Homo sapiens; how it was run: as §2
[14] = Decrease in ChK1 protein expression in human PC3 cells at 20 uM after 2 to 48 hrs by western blot analysis; assay type: functional, cell-based; conditions: PC-3; how it was run: as §1
DU-145 [15] = assay: Induction of apoptosis in human DU145 cells assessed as late apoptotic cells at 20 uM after 4 hrs by Annexin V-FITC/propidium iodide staining based flow cytometry (reference value: 1.53%); assay type: functional; how it was run: as §3
DU-145 [16] = assay: Cell cycle arrest in human DU145 cells assessed as accumulation at subG1 phase at 10 uM after 24 hrs by propidium iodide staining based flow cytometry (reference value: 0.28%); assay type: functional
K562 = assay: Antiproliferative activity against human K562 cells assessed as inhibition of cell viability after 24 hrs by MTT assay; assay type: functional, cell-based; conditions: K562, 24 h; how it was run: as §2
DU-145 [17] = assay: Induction of apoptosis in human DU145 cells assessed as early apoptotic cells at 20 uM after 12 hrs by Annexin V-FITC/propidium iodide staining based flow cytometry (reference value: 1.60%); assay type: functional; how it was run: as §3
[18] = Decrease in cyclin E protein expression in human PC3 cells by western blot analysis; assay type: functional, cell-based; conditions: PC-3, TDE = time-dependent effect
How it was run: (§4)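 Western blot of cyclin D1, cyclin E, Cdk4 and p21 in PC3 and DU145 lysates. Lysis in RIPA buffer plus protease inhibitors, BCA quantification, 12% SDS-PAGE, nitrocellulose transfer, milk block, primaries overnight at 4 °C, secondary 1:2000 for 45 min, ECL read-out. GAPDH served as loading control.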

DU-145 [19] = assay: Induction of ROS generation in human DU145 cells at 20 uM measured up to 6 hrs by DCFH-DA staining based flow cytometry; assay type: functional, cell-based
How it was run: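 Cells exposed to 20 μM for the indicated times, then loaded with 10 μM DCFH-DA for 30 min at 37 °C. Washed, resuspended in PBS and read at once by flow cytometry. ROS expressed as ratio relative to untreated control.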

DU-145 [20] = assay: Antiproliferative activity against human DU145 cells assessed as inhibition of cell viability after 24 hrs by MTT assay; assay type: functional, cell-based; conditions: DU-145, 24 h; how it was run: as §2
[21] = Cell cycle arrest in human PC3 cells assessed as accumulation at subG1 phase at 20 uM after 24 hrs by propidium iodide staining based flow cytometry (reference value: 0.13%); assay type: functional; conditions: PC-3
PC-3 [22] = assay: Increase in p21CIP1 protein expression in human PC3 cells after 2 to 48 hrs by western blot analysis; assay type: functional, cell-based; how it was run: as §4
NCI-H1299 = assay: Antiproliferative activity against human NCI-H1299 cells assessed as inhibition of cell viability after 24 hrs by MTT assay; assay type: functional, cell-based; conditions: NCI-H1299, 24 h; how it was run: as §2
DU-145 [23] = assay: Induction of apoptosis in human DU145 cells assessed as early apoptotic cells at 20 uM after 8 hrs by Annexin V-FITC/propidium iodide staining based flow cytometry (reference value: 1.60%); assay type: functional; how it was run: as §3
DU-145 [24] = assay: Induction of apoptosis in human DU145 cells assessed as necrotic cells at 20 uM after 4 hrs by Annexin V-FITC/propidium iodide staining based flow cytometry (reference value: 0.21%); assay type: functional; how it was run: as §3

Breast cancer type 1 susceptibility protein (Homo sapiens), sequence (P38398 whole entry, looked up): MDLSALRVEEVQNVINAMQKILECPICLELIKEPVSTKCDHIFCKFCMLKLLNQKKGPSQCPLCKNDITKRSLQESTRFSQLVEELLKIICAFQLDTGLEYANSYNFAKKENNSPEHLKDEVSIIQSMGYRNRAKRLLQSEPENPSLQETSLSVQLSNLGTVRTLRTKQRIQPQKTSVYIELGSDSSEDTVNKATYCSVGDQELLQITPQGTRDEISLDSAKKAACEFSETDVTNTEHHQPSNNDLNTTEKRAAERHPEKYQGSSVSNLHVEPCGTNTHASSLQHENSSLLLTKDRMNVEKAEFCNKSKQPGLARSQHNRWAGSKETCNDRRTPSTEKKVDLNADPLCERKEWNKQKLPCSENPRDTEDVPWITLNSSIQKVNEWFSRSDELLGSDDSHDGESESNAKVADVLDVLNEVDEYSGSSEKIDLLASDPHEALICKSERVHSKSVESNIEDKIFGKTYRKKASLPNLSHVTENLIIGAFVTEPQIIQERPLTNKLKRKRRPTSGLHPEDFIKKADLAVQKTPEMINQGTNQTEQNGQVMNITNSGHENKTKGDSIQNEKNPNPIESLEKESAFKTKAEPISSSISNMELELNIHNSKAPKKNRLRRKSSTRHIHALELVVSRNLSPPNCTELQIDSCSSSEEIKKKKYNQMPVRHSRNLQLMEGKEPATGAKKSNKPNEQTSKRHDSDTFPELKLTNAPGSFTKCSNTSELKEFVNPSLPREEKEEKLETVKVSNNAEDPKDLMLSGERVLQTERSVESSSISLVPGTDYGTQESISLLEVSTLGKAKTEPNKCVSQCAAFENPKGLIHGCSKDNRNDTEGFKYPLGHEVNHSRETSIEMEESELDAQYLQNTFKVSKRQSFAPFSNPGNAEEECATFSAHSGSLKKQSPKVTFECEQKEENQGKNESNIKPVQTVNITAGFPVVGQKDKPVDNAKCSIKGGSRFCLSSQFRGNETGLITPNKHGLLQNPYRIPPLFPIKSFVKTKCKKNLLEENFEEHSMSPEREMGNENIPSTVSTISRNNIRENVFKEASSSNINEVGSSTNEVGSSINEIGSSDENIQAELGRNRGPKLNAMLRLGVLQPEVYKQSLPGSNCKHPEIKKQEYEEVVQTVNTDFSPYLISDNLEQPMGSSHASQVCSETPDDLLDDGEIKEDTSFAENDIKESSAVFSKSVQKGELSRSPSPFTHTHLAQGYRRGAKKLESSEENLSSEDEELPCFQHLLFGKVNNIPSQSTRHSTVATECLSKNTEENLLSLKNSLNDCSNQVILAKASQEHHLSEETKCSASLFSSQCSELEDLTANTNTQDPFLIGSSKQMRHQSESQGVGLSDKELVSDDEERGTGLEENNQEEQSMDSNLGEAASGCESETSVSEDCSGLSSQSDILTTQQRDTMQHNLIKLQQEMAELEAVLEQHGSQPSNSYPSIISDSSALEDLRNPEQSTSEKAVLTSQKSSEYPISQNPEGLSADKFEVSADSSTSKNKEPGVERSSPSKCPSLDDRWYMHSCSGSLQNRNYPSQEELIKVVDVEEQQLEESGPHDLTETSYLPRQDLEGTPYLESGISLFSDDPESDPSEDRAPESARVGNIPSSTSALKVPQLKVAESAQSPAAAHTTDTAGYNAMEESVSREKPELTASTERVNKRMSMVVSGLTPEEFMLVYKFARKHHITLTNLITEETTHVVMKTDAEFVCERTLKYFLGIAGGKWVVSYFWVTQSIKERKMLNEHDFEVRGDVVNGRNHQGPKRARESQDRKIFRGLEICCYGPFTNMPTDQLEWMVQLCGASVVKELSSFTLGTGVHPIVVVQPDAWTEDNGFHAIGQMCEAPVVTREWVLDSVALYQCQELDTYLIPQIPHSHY

- inhibition [1]: Active
- IC50 (A549): > 40 µM
- IC50 (NCI-H446): 39.5 µM
- IC50 (K562): 15.8 µM
- IC50 (DU-145 [20]): 28.5 µM
- IC50 (NCI-H1299): 35.1 µM
Structure (SMILES): C=C[C@@](C)(O)CC[C@@H]1C(C)=CC[C@@H]2C(C)(C)CCC[C@@]12C
- inhibition [2]: inactive
- Activity (DU-145 [3]): 4.55%
- Activity (PC-3 [4]): tde
- inhibition (DU-145 [5]): inactive
- IC50 [6]: 81 µM
- Activity (DU-145 [7]): 2.44%
- Activity [8]: Dose-dependent effect
- Activity (DU-145 [9]): 1.05%
- Activity (PC-3 [10]): 12.66%
- inhibition [11]: inactive
- Activity (DU-145 [12]): 12.9%
- IC50 [13]: 53.9 µM
- inhibition [14]: Active
- Activity (DU-145 [15]): 9.26%
- Activity (DU-145 [16]): 1.97%
- Activity (DU-145 [17]): 6.55%
- inhibition [18]: tde
- Activity (DU-145 [19]): Active
- Activity [21]: 2.39%
- Activity (PC-3 [22]): Active
- Activity (DU-145 [23]): 4.56%
- Activity (DU-145 [24]): 1.54%
